Experimental data taken from ChEMBL document CHEMBL2417369, “Synthesis and evaluation of heteroaryl substituted diazaspirocycles as scaffolds to probe the ATP-binding site of protein kinases” (Bioorg Med Chem, 2013).

Tests used:
[1] = target: Ribosomal protein S6 kinase alpha-3 (Homo sapiens) (UniProt P51812); test: Inhibition of RSK2 (unknown origin) at 30 uM by microfluidic mobility shift assay relative to control
Outline: (§1)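 Single-point screen against a 24-kinase panel in a commercial microfluidic assay format. Compounds were tested at 30 µM, with ATP at approximately the Km,[ATP] of each enzyme. H-89 was included on each assay plate as an internal control.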

[2] = target: Vascular endothelial growth factor receptor 2 (Homo sapiens) (UniProt P35968); test: Inhibition of KDR (unknown origin) at 30 uM by microfluidic mobility shift assay relative to control
Outline: (§2)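 Single-point screen at 30 µM test compound across a 24-kinase panel in a microfluidic assay format. ATP was set near each enzyme's Km,[ATP]. […] The pan-AGC inhibitor H-89 served as an internal control on every assay plate.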

[3] = target: T1, Serine/threonine-protein kinase D1 (Homo sapiens) (UniProt Q15139); test: Inhibition of PKD1 (unknown origin) at 30 uM by microfluidic mobility shift assay relative to control; outline: as §1
T1 sequence (whole entry): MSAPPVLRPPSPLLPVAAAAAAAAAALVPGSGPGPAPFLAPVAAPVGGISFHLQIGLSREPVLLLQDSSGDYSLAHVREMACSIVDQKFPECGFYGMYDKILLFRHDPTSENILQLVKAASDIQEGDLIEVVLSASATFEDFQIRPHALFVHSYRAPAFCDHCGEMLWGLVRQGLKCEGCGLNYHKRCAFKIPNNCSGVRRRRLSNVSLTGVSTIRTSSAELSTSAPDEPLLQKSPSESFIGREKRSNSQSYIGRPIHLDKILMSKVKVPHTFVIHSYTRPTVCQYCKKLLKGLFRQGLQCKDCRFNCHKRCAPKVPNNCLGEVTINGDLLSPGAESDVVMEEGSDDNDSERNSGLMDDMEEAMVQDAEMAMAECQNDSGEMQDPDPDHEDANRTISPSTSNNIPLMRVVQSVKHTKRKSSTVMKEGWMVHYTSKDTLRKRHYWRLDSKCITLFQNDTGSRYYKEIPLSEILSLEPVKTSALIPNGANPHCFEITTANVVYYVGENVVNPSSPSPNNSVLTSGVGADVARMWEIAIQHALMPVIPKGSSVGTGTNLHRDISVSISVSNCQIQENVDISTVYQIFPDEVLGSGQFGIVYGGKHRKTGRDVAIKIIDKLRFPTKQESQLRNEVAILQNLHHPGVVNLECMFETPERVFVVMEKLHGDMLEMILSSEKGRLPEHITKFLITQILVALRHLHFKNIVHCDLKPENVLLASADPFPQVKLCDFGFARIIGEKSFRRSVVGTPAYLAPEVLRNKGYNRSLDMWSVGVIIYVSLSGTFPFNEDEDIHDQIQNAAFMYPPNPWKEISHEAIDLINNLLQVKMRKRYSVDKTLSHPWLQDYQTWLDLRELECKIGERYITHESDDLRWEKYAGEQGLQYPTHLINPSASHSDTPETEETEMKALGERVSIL

[4] = target: T2, Protein kinase C epsilon type (Homo sapiens) (UniProt Q02156); test: Inhibition of PKCepsilon (unknown origin) at 30 uM by microfluidic mobility shift assay relative to control; outline: as §1
T2 sequence (whole entry): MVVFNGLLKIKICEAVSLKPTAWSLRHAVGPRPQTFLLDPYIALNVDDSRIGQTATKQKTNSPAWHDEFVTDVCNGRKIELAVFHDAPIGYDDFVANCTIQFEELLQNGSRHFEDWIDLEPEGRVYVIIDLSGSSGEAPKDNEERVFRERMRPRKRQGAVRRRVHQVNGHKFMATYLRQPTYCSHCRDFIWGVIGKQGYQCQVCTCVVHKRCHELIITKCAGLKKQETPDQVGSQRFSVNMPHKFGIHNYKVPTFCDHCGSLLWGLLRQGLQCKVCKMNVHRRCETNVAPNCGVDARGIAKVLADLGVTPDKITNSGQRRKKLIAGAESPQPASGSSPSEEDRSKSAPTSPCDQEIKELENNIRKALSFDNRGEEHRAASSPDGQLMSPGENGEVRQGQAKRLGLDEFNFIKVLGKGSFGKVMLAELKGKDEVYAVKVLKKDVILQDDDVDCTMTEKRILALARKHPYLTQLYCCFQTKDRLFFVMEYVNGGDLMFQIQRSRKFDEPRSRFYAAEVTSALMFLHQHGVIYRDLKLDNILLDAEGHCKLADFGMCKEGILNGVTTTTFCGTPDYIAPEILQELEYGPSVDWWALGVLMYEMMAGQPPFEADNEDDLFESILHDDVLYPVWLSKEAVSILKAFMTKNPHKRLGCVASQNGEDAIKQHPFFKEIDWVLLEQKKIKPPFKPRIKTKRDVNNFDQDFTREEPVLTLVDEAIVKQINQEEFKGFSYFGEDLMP

[5] = tested on: Tyrosine-protein kinase ABL1 (Homo sapiens), P00519 [T315I]; test: Inhibition of ABL T315I mutant (unknown origin) at 30 uM by microfluidic mobility shift assay relative to control; type: protein assay; outline: as §2
[6] = target: T3, Serine/threonine-protein kinase Sgk1 (Homo sapiens) (UniProt O00141); test: Inhibition of SGK1 (unknown origin) at 30 uM by microfluidic mobility shift assay relative to control; outline: as §1
T3 sequence (whole entry): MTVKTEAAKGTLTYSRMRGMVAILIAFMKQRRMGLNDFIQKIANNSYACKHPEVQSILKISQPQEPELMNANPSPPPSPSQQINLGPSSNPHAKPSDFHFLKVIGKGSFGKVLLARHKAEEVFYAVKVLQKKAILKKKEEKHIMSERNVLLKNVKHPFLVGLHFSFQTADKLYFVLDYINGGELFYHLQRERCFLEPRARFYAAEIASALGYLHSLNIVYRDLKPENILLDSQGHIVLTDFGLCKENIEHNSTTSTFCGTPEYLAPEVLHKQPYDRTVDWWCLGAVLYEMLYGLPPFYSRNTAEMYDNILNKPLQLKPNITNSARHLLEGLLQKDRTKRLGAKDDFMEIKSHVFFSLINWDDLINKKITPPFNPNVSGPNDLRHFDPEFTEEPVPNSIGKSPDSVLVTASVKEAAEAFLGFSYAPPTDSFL

Homo sapiens [7] = organism: Homo sapiens; test: Inhibition of CSNK1 (unknown origin) at 30 uM by microfluidic mobility shift assay relative to control; outline: as §2
Homo sapiens [8] = organism: Homo sapiens; test: Inhibition of DYRK1 (unknown origin) at 30 uM by microfluidic mobility shift assay relative to control; outline: as §2
[9] = target: RAC-gamma serine/threonine-protein kinase (Homo sapiens) (UniProt Q9Y243); test: Inhibition of AKT3 (unknown origin) at 30 uM by microfluidic mobility shift assay relative to control; outline: as §2
[10] = target: Protein kinase C beta type (Homo sapiens) (UniProt P05771); test: Inhibition of PKCbeta-1 (unknown origin) at 30 uM by microfluidic mobility shift assay relative to control; outline: as §2
[11] = target: Protein kinase C theta type (Homo sapiens) (UniProt Q04759); test: Inhibition of PKCtheta (unknown origin) at 30 uM by microfluidic mobility shift assay relative to control; outline: as §1
Sequence of Protein kinase C theta type (Homo sapiens) (Q04759 whole entry, looked up): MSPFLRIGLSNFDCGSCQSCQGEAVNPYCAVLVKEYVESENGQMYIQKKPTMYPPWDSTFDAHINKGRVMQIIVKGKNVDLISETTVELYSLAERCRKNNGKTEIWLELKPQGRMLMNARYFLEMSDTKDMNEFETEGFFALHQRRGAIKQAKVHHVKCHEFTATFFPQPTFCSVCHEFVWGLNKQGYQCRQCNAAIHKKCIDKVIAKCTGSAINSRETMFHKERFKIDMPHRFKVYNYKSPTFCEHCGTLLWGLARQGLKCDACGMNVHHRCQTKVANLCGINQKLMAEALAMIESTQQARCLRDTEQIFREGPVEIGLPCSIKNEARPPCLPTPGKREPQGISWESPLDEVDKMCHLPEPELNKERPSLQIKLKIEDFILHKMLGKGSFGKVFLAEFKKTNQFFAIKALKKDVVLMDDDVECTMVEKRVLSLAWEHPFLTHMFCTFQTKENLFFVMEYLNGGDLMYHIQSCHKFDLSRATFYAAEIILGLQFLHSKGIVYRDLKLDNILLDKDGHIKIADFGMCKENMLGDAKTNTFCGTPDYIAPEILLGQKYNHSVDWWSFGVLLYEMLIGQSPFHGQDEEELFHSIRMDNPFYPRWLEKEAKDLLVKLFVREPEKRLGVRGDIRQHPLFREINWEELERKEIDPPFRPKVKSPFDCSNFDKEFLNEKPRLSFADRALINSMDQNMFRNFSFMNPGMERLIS

Sequence of RAC-gamma serine/threonine-protein kinase (Homo sapiens) (Q9Y243 whole entry): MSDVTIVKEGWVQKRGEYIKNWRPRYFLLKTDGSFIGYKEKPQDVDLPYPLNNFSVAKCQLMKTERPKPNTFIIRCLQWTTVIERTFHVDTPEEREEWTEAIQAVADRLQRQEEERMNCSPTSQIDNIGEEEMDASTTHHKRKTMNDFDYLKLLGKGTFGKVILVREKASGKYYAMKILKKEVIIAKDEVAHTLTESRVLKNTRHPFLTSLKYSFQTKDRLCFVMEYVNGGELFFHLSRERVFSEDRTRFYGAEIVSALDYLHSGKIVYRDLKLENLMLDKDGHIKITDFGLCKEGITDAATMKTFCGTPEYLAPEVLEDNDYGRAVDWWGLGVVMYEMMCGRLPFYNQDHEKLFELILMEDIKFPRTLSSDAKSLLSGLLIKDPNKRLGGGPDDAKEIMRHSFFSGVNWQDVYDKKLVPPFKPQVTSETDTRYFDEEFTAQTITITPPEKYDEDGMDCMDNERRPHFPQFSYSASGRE
Sequence of Vascular endothelial growth factor receptor 2 (Homo sapiens) (P35968 whole entry): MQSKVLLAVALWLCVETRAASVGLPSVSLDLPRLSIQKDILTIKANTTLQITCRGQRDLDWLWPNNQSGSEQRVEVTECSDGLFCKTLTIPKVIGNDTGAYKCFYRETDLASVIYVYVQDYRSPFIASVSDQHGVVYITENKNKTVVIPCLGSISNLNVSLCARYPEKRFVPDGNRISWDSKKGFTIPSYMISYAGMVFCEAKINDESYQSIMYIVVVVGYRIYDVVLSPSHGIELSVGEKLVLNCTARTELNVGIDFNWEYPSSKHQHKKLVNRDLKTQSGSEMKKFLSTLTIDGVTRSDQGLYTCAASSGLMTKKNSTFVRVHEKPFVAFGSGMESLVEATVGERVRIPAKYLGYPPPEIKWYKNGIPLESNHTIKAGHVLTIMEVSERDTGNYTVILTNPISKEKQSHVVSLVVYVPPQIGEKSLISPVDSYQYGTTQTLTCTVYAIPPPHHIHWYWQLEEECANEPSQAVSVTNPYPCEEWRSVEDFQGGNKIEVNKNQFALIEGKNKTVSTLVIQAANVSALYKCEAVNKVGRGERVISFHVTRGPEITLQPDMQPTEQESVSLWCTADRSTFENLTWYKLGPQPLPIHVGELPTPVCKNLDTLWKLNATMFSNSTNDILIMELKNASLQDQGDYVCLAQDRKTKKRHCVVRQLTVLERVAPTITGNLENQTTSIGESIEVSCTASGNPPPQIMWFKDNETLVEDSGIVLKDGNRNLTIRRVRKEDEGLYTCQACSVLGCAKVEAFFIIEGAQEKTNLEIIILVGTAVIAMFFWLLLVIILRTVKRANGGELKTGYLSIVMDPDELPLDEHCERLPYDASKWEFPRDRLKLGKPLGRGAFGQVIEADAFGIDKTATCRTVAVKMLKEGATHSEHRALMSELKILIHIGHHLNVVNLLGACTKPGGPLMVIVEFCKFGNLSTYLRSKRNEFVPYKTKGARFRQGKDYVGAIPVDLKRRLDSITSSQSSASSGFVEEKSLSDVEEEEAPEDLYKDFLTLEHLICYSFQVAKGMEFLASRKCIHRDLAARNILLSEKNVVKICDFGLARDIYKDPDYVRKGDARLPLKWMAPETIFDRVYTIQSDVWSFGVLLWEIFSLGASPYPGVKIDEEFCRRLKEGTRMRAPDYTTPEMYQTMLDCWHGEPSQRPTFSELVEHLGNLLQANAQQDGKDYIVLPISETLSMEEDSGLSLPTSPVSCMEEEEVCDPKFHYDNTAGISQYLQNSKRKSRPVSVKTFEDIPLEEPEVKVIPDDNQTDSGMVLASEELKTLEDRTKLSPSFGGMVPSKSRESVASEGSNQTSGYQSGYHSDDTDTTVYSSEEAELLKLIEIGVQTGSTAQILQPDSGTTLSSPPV
Sequence of Ribosomal protein S6 kinase alpha-3 (Homo sapiens) (P51812 whole entry): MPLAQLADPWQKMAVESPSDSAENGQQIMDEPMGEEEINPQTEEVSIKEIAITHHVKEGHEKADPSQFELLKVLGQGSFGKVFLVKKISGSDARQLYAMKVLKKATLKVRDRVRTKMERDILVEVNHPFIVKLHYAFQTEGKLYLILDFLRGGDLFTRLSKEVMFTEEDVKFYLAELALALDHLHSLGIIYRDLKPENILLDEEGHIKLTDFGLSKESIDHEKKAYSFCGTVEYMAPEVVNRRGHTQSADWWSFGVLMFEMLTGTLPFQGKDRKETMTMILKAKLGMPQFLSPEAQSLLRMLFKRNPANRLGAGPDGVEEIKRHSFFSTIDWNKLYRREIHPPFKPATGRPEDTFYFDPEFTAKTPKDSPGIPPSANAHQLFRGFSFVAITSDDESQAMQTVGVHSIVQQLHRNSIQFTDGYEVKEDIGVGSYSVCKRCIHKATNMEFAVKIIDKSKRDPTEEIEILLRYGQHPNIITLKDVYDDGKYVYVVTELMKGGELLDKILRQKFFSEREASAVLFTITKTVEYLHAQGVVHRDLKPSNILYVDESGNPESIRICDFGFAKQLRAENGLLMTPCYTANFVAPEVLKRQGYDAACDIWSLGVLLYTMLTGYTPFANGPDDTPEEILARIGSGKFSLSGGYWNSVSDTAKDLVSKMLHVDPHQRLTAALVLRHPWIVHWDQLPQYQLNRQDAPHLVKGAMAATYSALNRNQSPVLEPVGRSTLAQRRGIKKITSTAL
Sequence of Protein kinase C beta type (Homo sapiens) (P05771 2-671 limits assumed): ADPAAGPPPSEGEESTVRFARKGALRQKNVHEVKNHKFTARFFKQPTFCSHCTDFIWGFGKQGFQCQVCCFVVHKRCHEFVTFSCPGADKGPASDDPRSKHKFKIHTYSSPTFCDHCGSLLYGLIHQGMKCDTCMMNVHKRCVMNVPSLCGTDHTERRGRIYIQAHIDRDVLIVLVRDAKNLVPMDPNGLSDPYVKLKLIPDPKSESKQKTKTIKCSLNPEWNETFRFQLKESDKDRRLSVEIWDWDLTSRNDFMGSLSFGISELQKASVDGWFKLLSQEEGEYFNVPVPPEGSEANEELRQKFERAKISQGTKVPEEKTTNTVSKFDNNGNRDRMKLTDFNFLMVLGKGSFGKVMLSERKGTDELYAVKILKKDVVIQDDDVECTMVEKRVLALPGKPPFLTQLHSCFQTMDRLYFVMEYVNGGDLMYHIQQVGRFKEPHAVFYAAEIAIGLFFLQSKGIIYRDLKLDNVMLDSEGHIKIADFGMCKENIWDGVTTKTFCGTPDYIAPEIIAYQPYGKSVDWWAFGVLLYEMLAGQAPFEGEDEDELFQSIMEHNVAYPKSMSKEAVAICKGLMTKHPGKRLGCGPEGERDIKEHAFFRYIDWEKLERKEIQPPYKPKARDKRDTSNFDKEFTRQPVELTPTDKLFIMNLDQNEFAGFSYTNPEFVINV

inhibition [1] | inhibition [2] | inhibition [3] | inhibition [4] | inhibition [5] | inhibition [6] | inhibition (Homo sapiens [7]) | inhibition (Homo sapiens [8]) | inhibition [9] | inhibition [10] | inhibition [11] | Compound
84% | 35% | 44% | 66% | 14% | 41% | 11% | 8% | 96% | 65% | 77% | c1ccc(C2CCNC3(CCN(c4ncnc5[nH]cnc45)CC3)C2)cc1 (racemic)
63% | 31% | 12% | 24% | 16% | 15% | 14% | 13% | 69% | 38% | 17% | c1ccc(CC2CCC3(CCN(c4ncnc5[nH]cnc45)CC3)NC2)cc1 (racemic)
94% | 11% | 72% | 64% | 17% | 64% | 11% | 7% | 101% | 76% | 75% | c1ccc(CC2CCNC3(CCN(c4ncnc5[nH]cnc45)CC3)C2)cc1 (racemic)
